According to paper PMC11584596 (IDCases, 2024):
Values after ≈ are worked out from the molar mass of the structure shown. Where two headings read alike, the source gives them in different places.

What was measured:
[1] = tested on: methicillin-resistant Staphylococcus epidermidis (MRSE); assay: Antimicrobial susceptibility; format: cell-based; conditions: for MIC: Staphylococcus epidermidis, MRSE; for MIC^1: MRSE isolate from sample 1 of periprosthetic fluid at diagnosis; for MIC^2: MRSE isolate from sample 2 of periprosthetic fluid at diagnosis
How it was run: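 Two MRSE isolates, each recovered from a separate sample of periprosthetic fluid taken by sterile drainage at diagnosis. A susceptibility profile was recorded for each isolate.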

[2] = tested on: shoulder PJI caused by methicillin-resistant Staphylococcus epidermidis (MRSE); assay: Clinical course of shoulder prosthetic joint infection under oritavancin; format: in vivo, human (patient); conditions: ten sequential doses of 1200 mg over 28 weeks; single patient
Gram-positive infections = conditions: 30 of 32 patients who received at least two doses of oritavancin; cited from earlier work

## Cc1onc(-c2ccccc2)c1C(=O)N[C@@H]1C(=O)N2[C@@H]1SC(C)(C)[C@@H]2C(=O)O [Oxacillin]
[1]; read-out: MIC^1
  MIC: > 2 µg/mL
[1]; read-out: MIC^2
  MIC: > 2 µg/mL

## O=C(O)c1cn(C2CC2)c2cc(N3CCNCC3)c(F)cc2c1=O [Ciprofloxacin]
[1]; read-out: MIC^1
  MIC: > 4 µg/mL
[1]; read-out: MIC^2
  MIC: > 4 µg/mL

## CC[C@H]1OC(=O)[C@H](C)[C@@H](O[C@H]2C[C@@](C)(OC)[C@@H](O)[C@H](C)O2)[C@H](C)[C@@H](O[C@@H]2O[C@H](C)C[C@H](N(C)C)[C@H]2O)[C@](C)(O)C[C@@H](C)C(=O)[C@H](C)[C@@H](O)[C@]1(C)O [Eritromicin]
[1]
  MIC^1: ≤ 0.25 µg/mL
  MIC^2: 1 µg/mL (≈ 1.36 µM)

## Vancomicin
[1]
  MIC^1: 2 µg/mL
  MIC^2: ≤ 0.5 µg/mL

## CC(=O)O[C@H]1C[C@@]2(C)[C@@H](C[C@@H](O)[C@H]3[C@@]4(C)CC[C@@H](O)[C@@H](C)[C@@H]4CC[C@@]32C)/C1=C(\CCC=C(C)C)C(=O)O [Fusidic Acid]
[1]; read-out: MIC^1
  MIC: > 8 µg/mL
[1]; read-out: MIC^2
  MIC: 16 µg/mL (≈ 31 µM)

## CN[C@H](CC(C)C)C(=O)N[C@H]1C(=O)N[C@@H](CC(N)=O)C(=O)N[C@H]2C(=O)N[C@H]3C(=O)N[C@H](C(=O)N[C@H](C(=O)O)c4cc(O)cc(O)c4-c4cc3ccc4O)[C@H](O[C@H]3C[C@](C)(N)[C@@H](O)[C@H](C)O3)c3ccc(c(Cl)c3)Oc3cc2cc(c3O[C@@H]2O[C@H](CO)[C@@H](O)[C@H](O)[C@H]2O[C@H]2C[C@](C)(NCc3ccc(-c4ccc(Cl)cc4)cc3)[C@@H](O)[C@H](C)O2)Oc2ccc(cc2Cl)[C@H]1O [Oritavancin]
[2]
  side effects: no side effects reported
Gram-positive infections
  clinical success: 93.8%

## CCC[C@@H]1C[C@@H](C(=O)N[C@@H]([C@H]2O[C@H](SC)[C@H](O)[C@@H](O)[C@H]2O)[C@H](C)Cl)N(C)C1 [Clindamicin]
[1]; read-out: MIC^1
  MIC: ≤ 0.25 µg/mL
[1]; read-out: MIC^2
  MIC: 0.25 µg/mL (≈ 0.588 µM)

## COc1c(N2C[C@@H]3CCCN[C@@H]3C2)c(F)cc2c(=O)c(C(=O)O)cn(C3CC3)c12 [Moxifloxacin]
[1]; read-out: MIC^1
  MIC: > 1 µg/mL

## CC(=O)NC[C@H]1CN(c2ccc(N3CCOCC3)c(F)c2)C(=O)O1 [Linezolid]
[1]; read-out: MIC^1
  MIC: 1 µg/mL (≈ 2.96 µM)
[1]; read-out: MIC^2
  MIC: 2 µg/mL (≈ 5.93 µM)

## CNC(C)C1CCC(N)C(OC2C(N)CC(N)C(OC3OCC(C)(O)C(NC)C3O)C2O)O1 (centres unmarked) [Gentamicin]
[1]; read-out: MIC^1
  MIC: ≤ 1 µg/mL
[1]; read-out: MIC^2
  MIC: ≤ 0.5 µg/mL

## CC1(C)S[C@@H]2[C@H](NC(=O)[C@H](N)c3ccccc3)C(=O)N2[C@H]1C(=O)O [Ampicillin]
[1]; read-out: MIC^1
  MIC: > 2 µg/mL

## Teicoplanin
[1]
  MIC^1: < 2 µg/mL

## C[C@@H]1O[C@@H]1P(=O)(O)O [Fosfomicin c/G6P, Fosfomicin]
[1]
  MIC^1: ≤ 16 µg/mL

## CN(C)[C@@H]1C(O)=C(C(N)=O)C(=O)[C@@]2(O)C(O)=C3C(=O)c4c(O)cccc4[C@@](C)(O)[C@H]3C[C@@H]12 [Tetraciclin]
[1]
  MIC^1: 1 µg/mL (≈ 2.25 µM)
  MIC^2: 2 µg/mL (≈ 4.5 µM)

## Daptomicin
[1]
  MIC^2: 0.25 µg/mL

## CO[C@H]1/C=C/O[C@@]2(C)Oc3c(C)c(O)c4c(O)c(c(/C=N/N5CCN(C)CC5)c(O)c4c3C2=O)NC(=O)/C(C)=C\C=C\[C@H](C)[C@H](O)[C@@H](C)[C@@H](O)[C@@H](C)[C@H](OC(C)=O)[C@@H]1C [Rifampin]
[1]; read-out: MIC^1
  MIC: > 1 µg/mL
[1]; read-out: MIC^2
  MIC: > 2 µg/mL

## CN(C)c1cc(NC(=O)CNC(C)(C)C)c(O)c2c1C[C@H]1C[C@H]3[C@H](N(C)C)C(O)=C(C(N)=O)C(=O)[C@@]3(O)C(O)=C1C2=O [Tigeciclin]
[1]
  MIC^1: ≤ 0.25 µg/mL
  MIC^2: 0.25 µg/mL (≈ 0.427 µM)
